Measurements of several laboratories.
Protocols differ between the studies behind these lines.

Structure (SMILES) | tested on | effect on | method | strain | time | notes | IC50 [nM]
O[C@@H](CN[C@@H](COCC1CC1)Cc1ccccc1)c1cc(Cl)cc2c1-c1ccc(Cl)cc1C2 | Plasmodium falciparum | parasite growth | SYBR Green | W2 | 48 h | drug-resistant strain, blood stage | 5.4
CC(C)C[C@@H]1NC(=O)[C@H](CC(N)=O)NC(=O)[C@H](CCCNC(=N)N)NC(=O)[C@H]([C@@H](C)O)NC(=O)[C@@H]2CSSC[C@@H]3NC(=O)[C@H]([C@@H](C)O)NC(=O)CNC(=O)CNC(=O)[C@H](C(C)C)NC(=O)[C@@H]4CSSC[C@H](NC(=O)[C@H](CCCCN)NC(=O)[C@H](CSSC[C@H](NC(=O)[C@H](C(C)C)NC(=O)[C@@H]5CCCN5C(=O)[C@H](CC(C)C)NC1=O)C(=O)NCC(=O)N[C@@H](CCC(=O)O)C(=O)N[C@@H]([C@@H](C)O)C(=O)N4)NC(=O)CNC(=O)[C@@H]1CCCN1C(=O)[C@H]([C@@H](C)O)NC(=O)[C@H](CC(N)=O)NC3=O)C(=O)N[C@@H](CO)C(=O)N[C@@H](Cc1c[nH]c3ccccc13)C(=O)N1CCC[C@H]1C(=O)N[C@@H](C(C)C)C(=O)N2 | Sf9 | cell growth or viability | MTT |  | 24 h |  | 1800
C[N+]1=C2C=C(NCCc3ccc(O)cc3)C(=O)c3[nH]cc(c32)CC1 | Plasmodium falciparum | parasite growth | SYBR Green | 3D7 |  | blood stage | 18.8
CC(C)C[C@@H]1NC(=O)[C@H](CCCCN)NC(=O)[C@H](CC(N)=O)NC(=O)[C@H](CCCNC(=N)N)NC(=O)[C@H]([C@@H](C)O)NC(=O)[C@@H]2CSSC[C@@H]3NC(=O)[C@H]([C@@H](C)O)NC(=O)CNC(=O)CNC(=O)[C@H](C(C)C)NC(=O)[C@@H]4CSSC[C@H](NC(=O)[C@H]([C@@H](C)O)NC(=O)[C@H](CSSC[C@H](NC(=O)[C@H](C(C)C)NC(=O)[C@@H]5CCCN5C1=O)C(=O)NCC(=O)N[C@@H](CCC(=O)O)C(=O)N[C@@H]([C@@H](C)O)C(=O)N4)NC(=O)CNC(=O)[C@@H]1CCCN1C(=O)[C@H]([C@@H](C)O)NC(=O)[C@H](CC(N)=O)NC3=O)C(=O)N[C@@H](CO)C(=O)N[C@@H](Cc1c[nH]c3ccccc13)C(=O)N1CCC[C@H]1C(=O)N[C@@H](C(C)C)C(=O)N2 | Sf9 | cell growth or viability | MTT |  | 24 h |  | 3000
Cn1cc2c3c1C(=O)C(N)=CC3=[N+](C)CC2 | Plasmodium falciparum | parasite growth | SYBR Green | W2 |  | blood stage | 3030
CC(C)C[C@@H]1NC(=O)CNC(=O)[C@H](CC(N)=O)NC(=O)[C@H](CCCNC(=N)N)NC(=O)[C@H]([C@@H](C)O)NC(=O)[C@@H]2CSSC[C@@H]3NC(=O)[C@H]([C@@H](C)O)NC(=O)CNC(=O)CNC(=O)[C@H](C(C)C)NC(=O)[C@@H]4CSSC[C@H](NC(=O)[C@H](CCCCN)NC(=O)[C@H](CSSC[C@H](NC(=O)[C@H](C(C)C)NC(=O)[C@@H]5CCCN5C1=O)C(=O)NCC(=O)N[C@@H](CCC(=O)O)C(=O)N[C@@H]([C@@H](C)O)C(=O)N4)NC(=O)CNC(=O)[C@@H]1CCCN1C(=O)[C@H]([C@@H](C)O)NC(=O)[C@H](CC(N)=O)NC3=O)C(=O)N[C@@H](CO)C(=O)N[C@@H](Cc1c[nH]c3ccccc13)C(=O)N1CCC[C@H]1C(=O)N[C@@H](C(C)C)C(=O)N2 | Sf9 | cell growth or viability | MTT |  | 24 h |  | 2600
CCCCCCCNC[C@H](O)c1cc(Cl)cc2c1-c1ccc(Cl)cc1C2 | Plasmodium falciparum | parasite growth | SYBR Green | W2 | 48 h | drug-resistant strain, blood stage | 4.4
Cn1cc2c3c1C(=O)C(NCCc1ccc(O)cc1)=CC3=[N+](C)CC2 | Plasmodium falciparum | parasite growth | SYBR Green | 3D7 |  | blood stage | 43.7
CCCCCCCCNC[C@H](O)c1cc(Cl)cc2c1-c1ccc(Cl)cc1C2 | Plasmodium falciparum | parasite growth | SYBR Green | W2 | 48 h | drug-resistant strain, blood stage | 5.1
N.N.[Cl][Pt][Cl] | NCI-H460 | cell growth or viability | MTT |  |  |  | 7550
